According to ChEMBL document CHEMBL3217642, “Mechanistic insight into inhibition of two-component system signaling” (Medchemcomm, 2013):
pIC50, pKd: −log10 of the molar value. The source made the active and inactive calls. The rule behind the calls is not given here.

Legend:
[1] = system: Thermotoga maritima; test: Binding affinity to Thermotoga maritima histidine kinase HK853 D411A mutant by STD-NMR analysis
[2] = system: Thermotoga maritima; test: Induction of Thermotoga maritima histidine kinase HK853 aggregation up to 1000 uM by gel based assay
Method in brief: (§1)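 Purified HK853 (0.44 μM) in 20 mM HEPES pH 7.5, with or without 0.1% final Triton X-100, incubated with varied analogue concentrations (DMSO ≤5% v/v) 4 h RT. Read by native-PAGE with silver staining (band disappearance), and by SDS-PAGE after BS3 crosslinking (100-fold molar excess, 2 h RT, quenched with 20 mM ammonium bicarbonate) with silver staining.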

[3] = system: Thermotoga maritima; test: Inhibition of Thermotoga maritima histidine kinase HK853 autophosphorylation at 10 mM
Method in brief: (§2)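 Purified HK853 (600 ng) in 50 mM Tris–HCl, 0.2 M KCl, 5 mM MgCl2, pH 7.8 preincubated 30 min with varied analogue concentrations (DMSO ≤5% v/v), then labeled with BODIPY-FL-ATPγS (2 μM final), 1 h RT in dark. Quenched with SDS loading buffer (unheated), resolved by SDS-PAGE, fluorescence band intensity integrated; gels then coomassie stained.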

[4] = Binding affinity to Thermotoga maritima histidine kinase HK853 by STD-NMR analysis
[5] = system: Thermotoga maritima; test: Displacement of BODIPY-FL-ATP-gamma-S from Thermotoga maritima histidine kinase HK853 at 1 mM to 600 uM; method in brief: as §2
[6] = system: Thermotoga maritima; test: Inhibition of Thermotoga maritima histidine kinase HK853 autophosphorylation up to 10 mM; method in brief: as §2
[7] = system: Thermotoga maritima; test: Induction of Thermotoga maritima histidine kinase HK853 aggregation up to 10 mM by gel based assay; method in brief: as §1
[8] = system: Thermotoga maritima; test: Binding affinity to Thermotoga maritima histidine kinase HK853 by STD-NMR analysis in presence of ADP
[9] = Inhibition of Thermotoga maritima histidine kinase HK853 autophosphorylation; method in brief: as §2

SMILES | pKd [4] | inhibition [5] | pIC50 [9] | other results
N=C(N)NCCc1ccc(O)cc1 | 2.62 |  |  | Activity [1]: inactive; inhibition [2]: inactive; inhibition [3]: inactive
CCCCCCCOc1ccc(CCNC(=N)N)cc1 |  | Active |  | 
CS(=O)(=O)c1ccc(CCNC(=N)N)cc1 | 3.24 |  |  | inhibition [6]: Active; Activity [7]: inactive; Activity [8]: inactive
CCCCCCCCCCOc1ccc(CCNC(=N)N)cc1 |  | Active |  | 
CCCN(C(=O)/C(C#N)=C(/C)O)c1nc(-c2ccc(C(C)(C)C)cc2)cs1 |  |  | 4.52 | 
C/C(=C/CC(C)(C)/C=C/C(=O)N[C@@H](Cc1c[nH]c2ccccc12)C(=O)O)CC/C=C(\C)Br |  |  | 4.36 | 
